SENP8 block-1 = inhibitors of human SENP8 protease; 360,000 tested, 0.64% active; Q96LD8; inhibition, % at 20 µM; AID 602440; recombinant SENP8, Nedd8 substrate fluorescence; in the data active = inhibition mostly above about 40%, no sharp cut-off; inactive = mostly below about 27%
Target sequence (Q96LD8 whole entry, looked up): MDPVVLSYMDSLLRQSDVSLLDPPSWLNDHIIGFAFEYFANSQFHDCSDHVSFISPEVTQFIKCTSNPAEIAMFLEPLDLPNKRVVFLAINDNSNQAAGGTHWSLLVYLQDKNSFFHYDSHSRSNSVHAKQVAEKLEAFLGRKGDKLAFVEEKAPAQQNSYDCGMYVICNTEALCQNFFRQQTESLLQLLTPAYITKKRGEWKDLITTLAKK
SENP6 block = inhibitors of human SENP6 protease | Recombinant SENP6 catalytic domain, aminoluciferin luminescence | inhibition, % at 10 µM | 330,000 tested, 1.8% active;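 active = inhibition above about 50% at the single tested dose, limit read from the data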
SENP8 block-2 = SENP8 protease inhibition; purified SENP8, Z-RLRGG-aminoluciferin cleavage, luminescence; inhibition, % at 10 µM; 330,000 tested, 1.2% active; AID 2540; in the data active = inhibition above about 50%
SENP1 FRET inh = inhibitors of human SENP1 SUMO protease catalytic domain; recombinant SENP1 catalytic domain, CyPet-SUMO1-YPet FRET cleavage; inhibition, % at 10 µM; 360,000 tested, 0.21% active; AID 624204;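 active = inhibition at least 30% at 10 µM, raw YFP signal under a set limit, fluorescence ratio 0.5 to 1.5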
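Compound: 10 µM single point, 0.5% DMSO; Test system: hSENP1 catalytic domain, recombinant; Timing: 50 min reaction at room temperature; Technique: FRET, CFP and YFP emission; Control set: no-enzyme wells low, DMSO-plus-enzyme wells high control.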
SENP7 inh = SENP7 protease inhibition | Q9BQF6 | inhibition, % at 5 µM | 330,000 tested, 1.5% active | recombinant SENP7, Z-RLRGG-aminoluciferin luminescence, 40 min;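 active = inhibition above about 50% at the single test dose, limit read from the data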
Target sequence (Q9BQF6 706-1050 limits assumed): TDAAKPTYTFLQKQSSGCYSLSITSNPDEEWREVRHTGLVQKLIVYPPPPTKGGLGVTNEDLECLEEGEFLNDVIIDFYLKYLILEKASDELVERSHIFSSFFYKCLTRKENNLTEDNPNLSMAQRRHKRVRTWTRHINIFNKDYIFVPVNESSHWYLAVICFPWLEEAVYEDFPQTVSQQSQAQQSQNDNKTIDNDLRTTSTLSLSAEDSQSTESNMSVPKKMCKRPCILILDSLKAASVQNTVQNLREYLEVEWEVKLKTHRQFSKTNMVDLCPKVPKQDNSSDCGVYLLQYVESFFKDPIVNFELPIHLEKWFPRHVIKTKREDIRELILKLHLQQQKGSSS
Apaf-1 inh = inhibitors of human Apaf-1 apoptosome; O14727; 330,000 tested, 0.71% active; AID 489030; inhibition, % at 20 µM; reconstituted apoptosome caspase-3 activity, DEVD-Rh110 fluorescence; active = inhibition of at least 40% at 20 µM
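Material: reconstituted apoptosome with Apaf-1, cytochrome c, caspase-9, procaspase-3, dATP / Buffer or medium: pH 7.5 Hepes buffer with CHAPS, BSA, DTT / Also added: cytochrome c with DEVD-Rh110 / Schedule: compound with Apaf-1, dATP, procaspase-3 30 min, then 50 min reaction, room temperature / Technique: rhodamine 110 fluorescence at Ex 480/Em 540 nm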
SENP8 confirm = human SENP8 inhibition, confirmed. inhibition, % at 12.5 µM. 6,200 tested, 40% active. shares compounds with SENP7 inh. Recombinant SENP8, Z-RLRGG-aminoluciferin luminescence, 60 min;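 active = mean inhibition across replicates above about 50%, limit read from the data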
SENP6 conf = confirmation of human SENP6 protease inhibitors; shares compounds with SENP7 inh; recombinant SENP6, Z-RLRGG-aminoluciferin luminescence; inhibition, % at 12.5 µM; 6,200 tested, 58% active
SENP7 confirm = confirmation of human SENP7 protease inhibitors; inhibition, % at 12.5 µM; shares compounds with SENP7 inh; 6,200 tested, 69% active; recombinant SENP7, Z-RLRGG-aminoluciferin luminescence, 40 min
Casp3 select = inhibits human caspase-3 in SENP selectivity test; shares compounds with SENP7 inh; purified caspase-3, Z-DEVD-aminoluciferin luminescence, 60 min; inhibition, % at 12.5 µM; 6,200 tested, 60% active;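 active = mean inhibition above about 50%, limit read from the data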
Luc interf = interferes with luciferase luminescence in SENP counter-screen. 6,200 tested, 39% active. inhibition, % at 12.5 µM. shares compounds with SENP7 inh. Pre-incubated SENP8/Z-RLRGG-aminoluciferin, luciferase luminescence interference;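 active = mean inhibition above about 50% when retested at one dose, limit read from the data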
A number is an active result; 0 = inactive; - = no result given. The list is not random: actives were taken first. Their share in the collection is about 2.9%.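 The calls were made as follows, unless noted: active = mean inhibition above about 50% in the one-dose retest (limit read from the data); inactive = the rest.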

SMILES	SENP8 block-1	SENP6 block	SENP8 block-2	SENP1 FRET inh	SENP7 inh	Apaf-1 inh	SENP8 confirm	SENP6 conf	SENP7 confirm	Casp3 select	Luc interf
O=C(Nc1ccc2c(c1)CCC2)C1CCN(c2c3c(nc4ncnn24)CCC3)CC1	0	0	0	0	0	0	-	-	-	-	-
Cc1ccc(S(=O)(=O)CCC(=O)Nc2nc(-c3ccncc3)cs2)cc1	0	52	0	0	0	0	0	0	0	0	0
Cc1ccc(C(=O)c2sc3nsc(C)c3c2N)cc1	0	57	0	0	53	0	0	0	60	0	0
Cc1ccsc1C(=O)Nc1ccc(OCc2ccccc2)cc1	0	91	88	0	98	0	0	84	101	95	0
CC(=O)c1cccc(N=Cc2c(O)c3ccccc3oc2=O)c1	0	0	0	0	0	0	-	-	-	-	-
Cc1ccc(Nc2nc(-c3cccs3)cs2)nc1	0	93	91	0	0	0	0	98	102	85	68
CCCc1cc(C(=O)Nc2cc(C)ccc2O)no1	0	60.8	66.7	0	0	0	0	56.2	87.4	72.4	0
O=C(CCCc1ccccc1)Nc1cccc(C(=O)O)c1	0	88.8	81.9	0	92.8	0	92.7	92.6	100.0	0	92.0
CC(C)N1CCc2c(sc(NC(=O)c3nc4ccccc4s3)c2C(N)=O)C1	0	0	0	0	0	0	-	-	-	-	-
O=C(c1ccc(Cl)s1)N1CCN(S(=O)(=O)c2ccc(Cl)cc2)CC1	0	0	0	0	0	0	-	-	-	-	-
CC1(C(=O)Nc2cccc3ccccc23)CCN1C(=O)Cc1ccccc1Cl (stereo unspecified)	0	-	-	0	-	-	-	-	-	-	-
Cc1ccc(NC(=O)CN2C(=O)NC3(CCCc4ccccc43)C2=O)c([N+](=O)[O-])c1 (stereo unspecified)	0	0	0	0	0	0	-	-	-	-	-
Cc1nonc1OCCN1CCN(c2ccccc2[N+](=O)[O-])CC1	0	0	0	0	0	0	-	-	-	-	-
Cc1ccc(/C=N/Nc2nc3ccccc3[nH]2)s1	0	56	56	0	0	0	68	61	84	0	71
O=C(C(=O)N1CCCN(Cc2ccc(F)cc2)CC1)c1ccccc1	0	-	-	0	-	-	-	-	-	-	-
CCCNC(=O)CCn1c(=S)oc2ccccc21	0	58	0	0	0	0	0	0	0	0	0
COC(=O)C[C@H]1CC[C@H](NS(=O)(=O)c2cn(C)cn2)[C@@H](CO)O1	0	-	-	0	-	-	-	-	-	-	-
Nc1[nH]n(-c2ccccc2)c(=O)c1N=Nc1ccccc1[N+](=O)[O-]	0	0	0	0	61.4	0	0	0	0	0	0
CNC(=O)/C(C#N)=C/c1ccc(-c2ccccc2[N+](=O)[O-])o1	0	0	0	0	0	0	-	-	-	-	-
Cc1ccsc1C(=O)OC(C)C(=O)Nc1ccc(Cl)cn1 (stereo unspecified)	0	0	0	0	0	0	-	-	-	-	-
c1ccc(-n2ncc3c(N4CCCCC4)ncnc32)cc1	0	84	85	0	84	0	86	84	96	86	84
CCOc1ccccc1OCCCC(=O)Nc1cc(S(=O)(=O)N2CCOCC2)ccc1OC	0	0	0	0	0	0	-	-	-	-	-
Cc1cccc(/C=C/C(=O)c2ccc(NC3=NCCCS3)cc2)c1	0	93	71	0	88	0	81	68	0	0	90
O=C(O)c1cc(O)c2c(c1)C(=O)c1cccc(O)c1C2=O	0	0	0	0	0	0	-	-	-	-	-
O=C(Nc1ccc(N2CCOCC2)cc1)c1cn2ccccc2n1	0	95.5	84.5	0	92.6	0	85.8	86.5	98.5	94.9	0
SMILES	SENP8 block-1	SENP6 block	SENP8 block-2	SENP1 FRET inh	SENP7 inh	Apaf-1 inh	SENP8 confirm	SENP6 conf	SENP7 confirm	Casp3 select	Luc interf
COc1ccc(NC(=O)c2ccccc2F)cc1Cl	0	81	76	0	79	0	83	84	92	88	0
CC(=O)OCCNc1cc(SC(C)C)c2nonc2c1[N+](=O)[O-]	0	56.2	0	0	0	0	0	0	0	0	0
COc1ccc(Br)c(C(=O)Nc2nc3ccccc3[nH]2)c1	0	0	0	0	0	0	-	-	-	-	-
Cc1cc(C2=NNC(=NC3CC3)SC2)c(C)n1-c1c(C)n(C)n(-c2ccccc2)c1=O	0	0	0	0	0	0	-	-	-	-	-
CCCOc1ccc(C(=O)Nc2ccc(Cl)cn2)cc1	0	78	71	0	84	0	0	0	50	0	0
CC(C)(C)NC(=S)Nc1ccc(Nc2ccccc2)cc1	0	0	0	0	50	0	0	0	0	0	0
Cc1nc2ccc(NS(=O)(=O)c3ccc(F)c(F)c3F)cc2s1	0	0	0	0	0	0	-	-	-	-	-
Cc1ccc2nc(-c3ccc(N)cc3)sc2c1	0	95	95	0	98	0	96	98	102	92	0
CCn1c(Cc2ccccc2)nnc1SCC(=O)Nc1nccs1	0	0	0	0	82	0	0	0	0	0	0
Cc1ccc(C(=O)N2c3ccccc3N=C(c3ccccc3)C2C(=O)NC(C)C)cc1 (stereo unspecified)	0	-	-	0	-	-	-	-	-	-	-
O=C(CCCC(=O)c1ccc(O)cc1)c1ccc(O)cc1	0	93.0	88.6	0	73.8	0	91.5	91.5	100.7	92.4	91.5
CCCC(=O)Nc1nc2ccc(S(N)(=O)=O)cc2s1	0	0	0	0	0	0	-	-	-	-	-
CCC(CC)C(C(=O)NCc1ccccc1)N(C)Cc1ccc(Cl)c(Cl)c1 (stereo unspecified)	0	-	-	0	-	-	-	-	-	-	-
O=C(c1ccc(Cl)cc1)c1coc2ccc(O)cc12	0	85.9	78.1	0	77.5	0	0	88.1	99.2	72.6	0
S=C(NCc1ccc(Cl)cc1)NCc1ccco1	0	0	0	0	0	0	-	-	-	-	-
CCCNC(=O)c1ccc(-c2nc3ccccc3s2)s1	0	89	84	0	87	0	0	86	99	55	0
Cc1ccc(Nc2n[nH]c(C)c2[N+](=O)[O-])cc1C	0	58	0	0	0	0	0	0	84	53	0
COc1ccc(-c2csc(N3CCSCC3)n2)cc1	0	0	0	0	0	0	-	-	-	-	-
O=C(Nc1ccc(N2CCCC2)cc1)c1cccc(Cl)c1	0	88.0	87.0	0	94.3	0	0	55.9	51.1	73.3	0

Source: PubChem
